Here are results for one compound from ChEMBL document CHEMBL4342521 (J Med Chem, 2020).

Structures are written as SMILES. Active and inactive are the calls of the source. No cut-off for these calls is given here.

For orientation: AUC(0-inf) means the area under the concentration-time curve extrapolated to infinity. For orientation: bioavailability means dose-corrected exposure relative to a reference, in per cent. A low value points to poor availability. What is called Cmax is the peak of the concentration-time curve. One may read the half-life as how long it takes for the measured level to halve. A higher half-life goes with slow decline.

The nature of series [1]: AUC (0 to infinity) in BALB/c mouse at 50 mg/kg, po via gavage after 24 hrs by Lc-MS/MS analysis. Format: ADME, organism-based. Further details: dose 50 mg/kg, time infinity, route oral. Particulars: in vivo.
The nature of series [2]: Oral bioavailability in BALB/c mouse at 50 mg/kg dosed via gavage after 24 hrs by Lc-MS/MS analysis. It is filed as ADME, organism-based. Particulars: in vivo.
In another series the test system is RS4-11. Kind of series: Induction of apoptosis in human RS4:11 cells harboring wild type p53/FLT3 assessed as cleavage of pro-caspase 3 at 100 nM after 24 hrs by Western blot analysis. It is filed as functional, cell-based. In a few lines: (§1)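 Cells (1,500,000 per well) grown 12 h, then drug-treated as specified. Lysed in RIPA buffer, sonicated, centrifuged, protein normalized by BCA. Run on 4–12% Bis-Tris gels in MES, transferred, probed overnight at 4 °C with primary antibodies at 1/1000. Actin served as reference for LC3-II quantitation.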

The nature of series [3]: Cmax in BALB/c mouse at 50 mg/kg, po via gavage after 24 hrs by Lc-MS/MS analysis. Format: ADME, organism-based. On the set-up: dose 50 mg/kg, route oral. Particulars: in vivo.
Series [4] can be described thus: Half life in BALB/c mouse at 50 mg/kg, po via gavage after 24 hrs by Lc-MS/MS analysis. It is filed as ADME, organism-based. The conditions noted are these: in vivo.
In the next series the test system is MV4-11. Kind of series: Induction of apoptosis in human MV4-11 cells harboring wild type p53/FLT3-ITD mutant assessed as cleavage of pro-caspase 3 at 100 nM after 24 hrs by Western blot analysis. It is filed as functional, cell-based. In a few lines:
as §1
On the technique in general: In western blotting, separated proteins are transferred to a membrane and probed.

Series [5] is described as follows: Mutagenecity in Salmonella typhimurium TA100 at 10 uM in presence of S9 liver homogenate after 2 to 3 days by mini-Ames test. Format: toxicity. The conditions noted are these: salmonella enterica subsp. enterica serovar typhimurium, s9, 10 µM. The essentials:
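Compound was tested at a final 10 μM undiluted plus four serial dilutions, with S9 mix and glucose/biotin/trace-histidine exposure solution, for 100 min at 37 °C. Reversion medium was added and cultures dispensed to 96 wells for 2–3 days at 37 °C. Yellow or partial-yellow wells were scored positive; 2-aminoanthracene was the positive control.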

In series [1], `Cc1[nH]c2ccccc2c1CCNCc1ccc(/C=C/C(=O)NO)cc1` [PANOBINOSTAT] returned an AUC(0-inf) of 126 ng·h/mL. The bioavailability in series [2] came out at 4.62%. Besides, the result in the series on RS4-11 and with MV4-11 was Active. Moreover, the highest level in series [3] (Cmax) was 116 ng/mL. Further, in series [4], the half-life was 2.9 h. Also, in series [5], the Activity entry is on record as “Toxic”.
